Laboratory results published in ChEMBL document CHEMBL4364272, “Discovery of a Lead Triphenylethanamine Cholesterol Ester Transfer Protein (CETP) Inhibitor” (ACS Med Chem Lett, 2019).
pIC50: −log10 of the molar value. The source made the active and inactive calls. The rule behind the calls is not given here.

How the values were obtained:
[1] = Clearance in Sprague-Dawley rat at 1 mg/kg, iv or 10 mg/kg, po administered via gavage measured upto 24 hrs by LC-MS/MS; type: ADME, organism-based; conditions: in vivo
Method in brief: (§1)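 Single IV and oral doses: rat 1 mg/kg IV and 10 mg/kg PO; mouse 5 mg/kg IV and 10 mg/kg PO; monkey 1 mg/kg IV and 5 mg/kg PO. IV vehicle was 10% Cremophor/10% EtOH/80% H2O for rodents and 70% PEG-400/10% EtOH/20% H2O for monkey. Oral vehicle was 15% Miglyol 812/30% Capmul MCM/15% Triacetin/40% Cremophor RH40, or the Cremophor vehicle for rat. Vss, Cl, t1/2 and %F were derived.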

CYP11B1 = test: Effect on CYP11B1 gene expression in human NCI-H295R cells at 10 uM measured after 24 hrs relative to control; type: ADME, cell-based; conditions: read-out: FC
Method in brief: (§2)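 H295R cells were incubated for 24 h with test agent at 10 μM or angiotensin-II at 0.1 μM. CYP11B1 and CYP11B2 mRNA levels were measured and expressed as fold of control.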

[2] = target: Voltage-gated inwardly rectifying potassium channel KCNH2 (Homo sapiens, UniProt Q12809); test: Inhibition of human ERG expressed in HEK293 cells by flux assay
Sequence of Voltage-gated inwardly rectifying potassium channel KCNH2 (Q12809 whole entry): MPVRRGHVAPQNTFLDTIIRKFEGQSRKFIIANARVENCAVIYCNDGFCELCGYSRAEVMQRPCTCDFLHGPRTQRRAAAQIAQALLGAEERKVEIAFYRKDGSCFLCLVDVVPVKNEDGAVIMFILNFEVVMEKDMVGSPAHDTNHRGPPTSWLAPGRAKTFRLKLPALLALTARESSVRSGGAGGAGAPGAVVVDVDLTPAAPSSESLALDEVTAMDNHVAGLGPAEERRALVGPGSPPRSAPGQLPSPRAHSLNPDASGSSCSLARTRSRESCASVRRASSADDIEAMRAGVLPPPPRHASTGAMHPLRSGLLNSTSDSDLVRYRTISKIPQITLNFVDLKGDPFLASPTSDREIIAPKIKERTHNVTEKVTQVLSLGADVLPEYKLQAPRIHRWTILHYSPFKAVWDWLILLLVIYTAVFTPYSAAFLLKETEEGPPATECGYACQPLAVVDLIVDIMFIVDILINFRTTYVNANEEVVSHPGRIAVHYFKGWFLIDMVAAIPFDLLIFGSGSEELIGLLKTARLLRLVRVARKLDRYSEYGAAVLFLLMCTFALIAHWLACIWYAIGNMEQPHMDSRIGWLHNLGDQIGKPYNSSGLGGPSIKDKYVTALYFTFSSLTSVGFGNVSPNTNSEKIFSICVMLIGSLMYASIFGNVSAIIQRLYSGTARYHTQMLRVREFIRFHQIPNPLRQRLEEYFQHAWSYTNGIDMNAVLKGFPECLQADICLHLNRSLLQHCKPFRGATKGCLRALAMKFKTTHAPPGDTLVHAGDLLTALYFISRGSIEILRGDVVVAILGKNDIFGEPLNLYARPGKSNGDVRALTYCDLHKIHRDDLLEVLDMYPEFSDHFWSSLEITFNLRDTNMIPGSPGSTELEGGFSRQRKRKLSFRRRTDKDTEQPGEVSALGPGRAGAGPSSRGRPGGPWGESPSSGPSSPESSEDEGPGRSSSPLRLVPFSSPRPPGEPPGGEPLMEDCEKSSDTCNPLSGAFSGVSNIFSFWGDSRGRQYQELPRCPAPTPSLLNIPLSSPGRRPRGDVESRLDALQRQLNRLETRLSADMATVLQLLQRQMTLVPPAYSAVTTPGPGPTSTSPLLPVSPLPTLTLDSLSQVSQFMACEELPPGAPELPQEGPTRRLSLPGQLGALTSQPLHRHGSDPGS

[3] = Volume of distribution at steady state in Balb/c mouse at 5 mg/kg, iv or 10 mg/kg, po administered via gavage measured upto 24 hrs by LC-MS/MS; type: ADME, organism-based; conditions: in vivo, read-out: Vdss; method in brief: as §1
[4] = Oral bioavailability in cynomolgus monkey at 5 mg/kg administered via gavage measured upto 24 hrs by LC-MS/MS; type: ADME, organism-based, Macaca fascicularis; conditions: in vivo; method in brief: as §1
[5] = Oral bioavailability in Balb/c mouse at 10 mg/kg measured upto 24 hrs by LC-MS/MS; type: ADME, organism-based; conditions: in vivo; method in brief: as §1
[6] = Stability in mouse liver microsomes assessed as parent compound remaining at 50 uM preincubated for 5 to 7 mins followed by NADPH addition and measured 10 mins post-dose by LC-MS/MS; type: ADME, Microsome; conditions: read-out: Stability
[7] = target: T1, Cholesteryl ester transfer protein (Homo sapiens, UniProt P11597); test: Inhibition of CETP in human whole plasma assessed as reduction in [3H]-CE/HDL transfer incubated for 2.5 hrs by topcount scintillation counting assay; type: cell-free
T1 sequence (P11597 whole entry): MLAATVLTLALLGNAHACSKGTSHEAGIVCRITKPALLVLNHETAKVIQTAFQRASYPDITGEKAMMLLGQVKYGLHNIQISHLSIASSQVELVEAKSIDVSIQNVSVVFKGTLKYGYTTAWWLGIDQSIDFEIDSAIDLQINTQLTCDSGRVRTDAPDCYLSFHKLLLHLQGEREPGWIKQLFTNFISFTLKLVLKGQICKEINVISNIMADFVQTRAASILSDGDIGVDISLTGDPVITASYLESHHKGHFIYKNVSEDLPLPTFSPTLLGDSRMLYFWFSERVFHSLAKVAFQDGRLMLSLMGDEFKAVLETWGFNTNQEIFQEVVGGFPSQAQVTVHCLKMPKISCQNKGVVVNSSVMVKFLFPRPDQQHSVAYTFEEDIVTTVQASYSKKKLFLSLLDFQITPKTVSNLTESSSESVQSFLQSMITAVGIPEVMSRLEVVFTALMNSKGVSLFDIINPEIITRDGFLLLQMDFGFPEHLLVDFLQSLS
Method in brief: (§3)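 CETP activity was measured by scintillation proximity assay and by human whole plasma assay. Each was run in duplicate at six concentrations, and the mean values were used to calculate IC50.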

[8] = Clearance in cynomolgus monkey at 1 mg/kg, iv or 5 mg/kg, po administered via gavage measured upto 24 hrs by LC-MS/MS; type: ADME, organism-based, Macaca fascicularis; conditions: in vivo; method in brief: as §1
[9] = Half life in cynomolgus monkey at 1 mg/kg, iv or 5 mg/kg, po administered via gavage measured upto 24 hrs by LC-MS/MS; type: ADME, organism-based, Macaca fascicularis; conditions: in vivo; method in brief: as §1
[10] = Cmax in telemetered rat at 2.5 mg/kg administered as iv infusion for 5 mins followed by 7.5 mg/kg, iv infusion for 55 mins; type: ADME, organism-based; design: dose 2.5 mg/kg, route intravenous; conditions: in vivo
Method in brief: (§4)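 Rats were telemetered and given a total of 10 mg/kg IV: 2.5 mg/kg infused over 5 min, then 7.5 mg/kg infused over 55 min (n = 7). Mean, systolic and diastolic BP, heart rate and locomotor activity were monitored, and the observed Cmax was recorded.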

[11] = Volume of distribution at steady state in cynomolgus monkey at 1 mg/kg, iv or 5 mg/kg, po administered via gavage measured upto 24 hrs by LC-MS/MS; type: ADME, organism-based, Macaca fascicularis; conditions: in vivo, read-out: Vdss; method in brief: as §1
[12] = Toxicity in telemetered rat assessed as effect on locomotor activity at 2.5 mg/kg administered as iv infusion for 5 mins followed by 7.5 mg/kg, iv infusion for 55 mins; type: organism-based; conditions: in vivo; method in brief: as §4
[13] = target: T2, Cholesteryl ester transfer protein (Homo sapiens) (UniProt P11597); test: Potency index, ratio of torcetrapib IC50 to test compound IC50 for inhibition of CETP in human whole plasma; type: cell-free
T2 sequence (whole entry): T1 sequence (P11597 whole entry)

[14] = Cardiac toxicity in telemetered rat assessed as change in heart rate at 2.5 mg/kg administered as iv infusion for 5 mins followed by 7.5 mg/kg, iv infusion for 55 mins; type: organism-based; conditions: in vivo; method in brief: as §4
CYP11B2 = test: Effect on CYP11B2 gene expression in human NCI-H295R cells at 10 uM measured after 24 hrs relative to control; type: ADME, cell-based; conditions: read-out: FC; method in brief: as §2
[15] = Oral bioavailability in Sprague-Dawley rat at 10 mg/kg administered via gavage measured upto 24 hrs by LC-MS/MS; type: ADME, organism-based; conditions: in vivo; method in brief: as §1
Mus musculus = test: In vivo inhibition of CETP in hCETP/apoB-100 dual transgenic mouse assessed as reduction in [3H]-CE transfer at 0.5 mg/kg, po administered via gavage measured after 2 to 8 hrs by radioactivity based assay; type: functional, organism-based
[16] = Clearance in Balb/c mouse at 5 mg/kg, iv or 10 mg/kg, po administered via gavage measured upto 24 hrs by LC-MS/MS; type: ADME, organism-based; conditions: in vivo; method in brief: as §1
[17] = Plasma concentration in hamster at 10 mg/kg, po qd administered for 7 days; type: ADME, organism-based; conditions: cricetinae
Method in brief: (§5)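 Hamsters received 10 mg/kg. Plasma cholesterol profiles were resolved by FPLC to give HDL cholesterol change, and plasma exposure was measured.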

[18] = Half life in Balb/c mouse at 5 mg/kg, iv or 10 mg/kg, po administered via gavage measured upto 24 hrs by LC-MS/MS; type: ADME, organism-based; conditions: in vivo; method in brief: as §1
[19] = Cardiac toxicity in telemetered rat assessed as change in systolic blood pressure at 2.5 mg/kg administered as iv infusion for 5 mins followed by 7.5 mg/kg, iv infusion for 55 mins; type: organism-based; conditions: in vivo; method in brief: as §4
Hamster = test: In vivo inhibition of CETP in hamster assessed as increase in HDL cholesterol at 10 mg/kg, po qd administered for 7 days measured 6 hrs post-dose on every other day by FPLC analysis relative to control; type: functional; conditions: Cricetinae; method in brief: as §5
[20] = Stability in human liver microsomes assessed as parent compound remaining at 50 uM preincubated for 5 to 7 mins followed by NADPH addition and measured 10 mins post-dose by LC-MS/MS; type: ADME, Microsome; conditions: read-out: Stability
[21] = Cardiac toxicity in telemetered rat assessed as change in diastolic blood pressure at 2.5 mg/kg administered as iv infusion for 5 mins followed by 7.5 mg/kg, iv infusion for 55 mins; type: organism-based; conditions: in vivo; method in brief: as §4
[22] = target: T1, Cholesteryl ester transfer protein; test: Inhibition of human recombinant CETP assessed as reduction in [3H]CE/HDL transfer incubated for 4 hrs by scintillation proximity assay; method in brief: as §3
[23] = Volume of distribution at steady state in Sprague-Dawley rat at 1 mg/kg, iv or 10 mg/kg, po administered via gavage measured upto 24 hrs by LC-MS/MS; type: ADME, organism-based; conditions: in vivo, read-out: Vdss; method in brief: as §1
[24] = Half life in Sprague-Dawley rat at 1 mg/kg, iv or 10 mg/kg, po administered via gavage measured upto 24 hrs by LC-MS/MS; type: ADME, organism-based; conditions: in vivo; method in brief: as §1

Compound: NC(C(=O)N[C@@](Cc1ccccc1)(c1cc(F)cc(OC(F)(F)C(F)F)c1)c1ccc(F)c(OC2CC2)c1)C(O)(C(F)(F)F)C(F)(F)F (stereo partly drawn)
- clearance [1]: 2.9 mL/min/kg
- fold induction at 24 h, 10 µM (CYP11B1): 1.3
- pIC50 [2]: < 4.10
- Vd [3]: 0.4 L/kg
- bioavailability [4]: 27%
- bioavailability [5]: 18%
- remaining at 10 min, 50 µM [6]: 100%
- pIC50 [7]: 7.21
- clearance [8]: 0.7 mL/min/kg
- half-life [9]: 69 h
- Cmax [10]: 23.5 µM
- Vd [11]: 3.7 L/kg
- Activity [12]: Non-Toxic
- Ratio IC50 [13]: 2
- Activity [14]: Non-Toxic
- fold induction at 24 h, 10 µM (CYP11B2): 0.9 to 2.1
- bioavailability [15]: 39%
- inhibition (Mus musculus): Active
- clearance [16]: 1.9 mL/min/kg
- concentration at 168 h [17]: 0.9 µM
- half-life [18]: 5 h
- Activity [19]: Non-Toxic
- inhibition in vivo at 10 mg/kg (Hamster): 32%
- remaining at 10 min, 50 µM [20]: 100%
- Activity [21]: Non-Toxic
- pIC50 [22]: 8.70
- Vd [23]: 1.5 L/kg
- half-life [24]: 25 h
